According to publication PMC9079187 (ACS nano, 2021):
Read-outs that look alike come from different tables or passages of the source. Each block holds one compound with its values, some of them ahead of it.

Assays:
[1] = target: T1, human claudin-1 expressed in bEnd.3 cells (Homo sapiens, UniProt O95832); format: cell-based; details: plasmid transfection; NP incubation 4 hrs; fluorescence
T1 sequence (O95832 1-211): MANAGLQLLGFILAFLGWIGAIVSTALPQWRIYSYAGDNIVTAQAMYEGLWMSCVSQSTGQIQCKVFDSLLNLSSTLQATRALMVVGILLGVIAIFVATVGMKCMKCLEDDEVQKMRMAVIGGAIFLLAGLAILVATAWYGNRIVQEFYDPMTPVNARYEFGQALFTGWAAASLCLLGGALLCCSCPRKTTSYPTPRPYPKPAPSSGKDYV
Procedure, shortened: (§1)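 bEnd.3 mouse brain endothelial cells were grown in DMEM. For mouse claudin-1, cells were treated with ethanol (50 mM) to induce expression. For human claudin-1, cells were transfected with a pCMV plasmid encoding it. Cells were then incubated with AF-647-labelled targeted NPs for 4 hrs and imaged by fluorescence. Claudin-1 induction was checked by western blot relative to β-actin.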

[2] = Zeta potential measurement; format: physicochemical; details: Malvern Zetasizer Nano; with NPs
[3] = target: T2, mouse claudin-1 in bEnd.3 cells (Mus musculus, UniProt O88551); assay: In vitro fluorescence imaging of NP binding to bEnd.3 cells; format: cell-based
T2 sequence (O88551 1-211): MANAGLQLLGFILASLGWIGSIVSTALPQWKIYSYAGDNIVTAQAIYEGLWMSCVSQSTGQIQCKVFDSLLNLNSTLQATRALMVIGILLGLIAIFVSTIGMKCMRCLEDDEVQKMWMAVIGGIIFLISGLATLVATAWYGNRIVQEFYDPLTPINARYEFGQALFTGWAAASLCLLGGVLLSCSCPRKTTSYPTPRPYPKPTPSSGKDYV
Procedure, shortened: as §1

[4] = target: T3, claudin-1 on brain endothelial cells (Mus musculus, UniProt O88551); format: in vivo; details: corpus callosum and hippocampus, confocal, ~2 hrs post-injection
T3 sequence (O88551 1-211): T2 sequence (O88551 1-211)
Procedure, shortened: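 Male and female C57BL/6J mice, 2 and 12 months old, received 100 μL of 0.5 mM test NP by tail vein, then a 100 μL PBS flush. About 2 h after injection they were perfused with 4% PFA and brains fixed 24 h. Sections were blocked 1 h at RT, stained overnight at 4 °C with rat anti-CD31 (1:250) and rabbit anti-claudin-1 (1:100), then AF488/AF555 secondaries (1:250, 2 h, RT) and DAPI. Confocal imaging used a 40x objective; colocalization was quantified with JACoP on ≥3 random fields per region per mouse.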

Dynamic light scattering = format: physicochemical; details: DLS, Malvern Zetasizer Nano; DPBS pH 7.4, 0.05 mM, filtered 0.22 μm
human claudin-3 = target: T4, human claudin-3 (Homo sapiens, UniProt O15551); assay: Microscale thermophoresis; format: binding; details: MST; claudin-3 0.4-14000 nM; C1C2-NP fixed at 70 nM; buffer with 0.1% n-Undecyl-β-D-Maltopyranoside; 23°C
T4 sequence (O15551 1-220): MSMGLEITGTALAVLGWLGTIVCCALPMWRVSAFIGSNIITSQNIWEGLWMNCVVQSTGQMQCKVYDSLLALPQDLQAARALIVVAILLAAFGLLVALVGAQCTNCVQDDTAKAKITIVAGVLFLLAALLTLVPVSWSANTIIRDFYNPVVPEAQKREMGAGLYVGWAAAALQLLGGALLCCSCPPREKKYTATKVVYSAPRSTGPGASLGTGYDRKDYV
Procedure, shortened: (§2)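 Microscale thermophoresis on a Monolith instrument. AF647-labelled test NP was held at 70 nM against titrated human claudin-3 (0.4–14000 nM), claudin-4 (0.8–28000 nM) or claudin-9 (0.6–20000 nM). Buffer was 10 mM Tris-HCl pH 8.0, 100 mM NaCl, 4% glycerol and 0.1% n-undecyl-β-D-maltopyranoside. As a non-specific control, detergent was titrated 10 mM–0.7 μM against 1 μM AF647-labelled control NP.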

human claudin-9 = target: T5, human claudin-9 (Homo sapiens, UniProt O95484); assay: Microscale thermophoresis; format: binding; details: MST; buffer with 0.1% n-Undecyl-β-D-Maltopyranoside; 23°C; C1C2-NP fixed at 70 nM, claudin-9 0.6-20000 nM
T5 sequence (O95484 1-217): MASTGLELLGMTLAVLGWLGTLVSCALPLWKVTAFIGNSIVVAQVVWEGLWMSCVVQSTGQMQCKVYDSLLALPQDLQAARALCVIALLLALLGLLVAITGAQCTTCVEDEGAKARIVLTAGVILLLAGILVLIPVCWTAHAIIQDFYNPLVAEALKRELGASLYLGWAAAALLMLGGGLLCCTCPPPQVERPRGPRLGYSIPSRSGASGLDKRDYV
Procedure, shortened: as §2

[5] = Biodistribution in peripheral organs by ICP-MS; format: in vivo, mouse; details: ICP-MS of Gd
Procedure, shortened: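 Male and female C57BL/6J mice, three aged 2 months and three aged 12 months, received 100 μL of 0.5 mM control or targeted Gd-oxide NPs. Transcardial perfusion with ice-cold DPBS followed at 1 hr. Heart, lung, liver, kidneys, spleen, colon and intestine were weighed and digested in HNO3 at 100 °C for 120 minutes. Samples were filtered, diluted and measured for Gd by ICP-MS.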

human claudin-4 = target: T6, human claudin-4 (Homo sapiens, UniProt O14493); assay: Microscale thermophoresis; format: binding; details: MST; buffer with 0.1% n-Undecyl-β-D-Maltopyranoside; 23°C; C1C2-NP fixed at 70 nM, claudin-4 0.8-28000 nM
T6 sequence (O14493 1-209): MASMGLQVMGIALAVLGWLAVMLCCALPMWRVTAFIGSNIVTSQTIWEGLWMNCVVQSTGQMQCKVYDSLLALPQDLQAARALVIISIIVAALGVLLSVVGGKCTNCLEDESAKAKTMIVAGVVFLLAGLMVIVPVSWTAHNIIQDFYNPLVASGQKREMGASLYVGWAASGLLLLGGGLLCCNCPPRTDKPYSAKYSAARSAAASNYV
Procedure, shortened: as §2

[6] = test system: hippocampus of middle aged humans; details: middle aged humans of around 40 years of age; contrast agent; cited from earlier work
[7] = target: C1C2-NP (C1C2 peptide conjugated to PEG diacid coated Gd nanoparticles, AF647 labeled); assay: MST

NP binding to bEnd.3 cells transfected to express human claudin-1 [1]: High NP binding
NP binding to ethanol-exposed bEnd.3 cells ([3]; ethanol (50mM) induced claudin-1, NP incubation 4 hrs): much higher binding
NP binding to control bEnd.3 cells ([3]; normal culture, low claudin-1 expression, AF-647 modified NPs): no binding
colocalization of claudin-1, CD31 and nanoparticles in brain ([4]; 2-month-old mice): not observed
colocalization of claudin-1, CD31 and nanoparticles in brain ([4]; 12-month-old mice): colocalization
binding to human claudin-3 (in words) (human claudin-3): does not show any binding
binding to human claudin-9 (in words) (human claudin-9): quite weak
binding to human claudin-4 (in words) (human claudin-4): quite weak
Compound: SSVSQSTGQIQSKVDSLLNLNSTQATR [C1C2-NP]
Zeta Potential [2]: 7.81±0.38 mV
Hydrodynamic size (Dynamic light scattering): 14.5±0.13 nm
accumulation in the kidney ([5]; 1 hr post-injection of 100 μL of 0.5 mM NPs, versus control NPs): increased
accumulation in kidneys, 12-month-old compared to 2-month-old mice ([5]; 1 hr post-injection, three mice per age): higher

Compound: CNC[C@H](O)[C@@H](O)[C@H](O)[C@H](O)CO.CNC[C@H](O)[C@@H](O)[C@H](O)[C@H](O)CO.O=C([O-])CN(CCN(CC(=O)[O-])CC(=O)O)CCN(CC(=O)O)C(COCc1ccccc1)C(=O)[O-].[Gd+3] (centres unmarked) [MultiHance]
K^trans, hippocampus [6]: ~ 0.001 min^−1

Compound: QEFYDPLTPINARYE [Cldn146-NP]
Zeta Potential [2]: 1.62±0.13 mV
Hydrodynamic size (Dynamic light scattering): 13.94±0.08 nm

Compound: SCVSQSTGQIQCKVFDSLLNLNSTLQAT [Cldn53-NP]
Zeta Potential [2]: 2.24±0.18 mV
Hydrodynamic size (Dynamic light scattering): 13.8±0.11 nm

Compound: GSQIYMICNQFYTPGGTG [Ocldn207-NP]
Zeta Potential [2]: 3.65±0.19 mV
Hydrodynamic size (Dynamic light scattering): 14.23±0.11 nm

Kd [7]: 21 µM
Compound: recombinant human claudin-1 (from UniProt O95832 1-211) (natural protein)
